Drawing on ChEMBL document CHEMBL1131521, “Structure-activity relationships for 1-phenylbenzimidazoles as selective ATP site inhibitors of the platelet-derived growth factor receptor” (J Med Chem, 1998), this text covers IC50 for 84 molecules.

The structures appear in SMILES notation. Some results are limits rather than exact numbers.

A word on the IC50: it is the concentration at which inhibition is half-maximal. A higher IC50 goes with a need for much substance.

Test [1] concerns the target Fibroblast growth factor receptor 1 (Homo sapiens, UniProt P11362). Nature of the test: Inhibition of phosphorylation of a random glutamate/tyrosine copolymer in lysates of transfected Sf9 insect cells overexpressing human fibroblast growth factor receptor 1. The gist of the method:
(§1)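 Kinase source was lysate of transfected Sf9 insect cells overexpressing the receptor. Substrate was a random glutamate/tyrosine (4:1) copolymer, and the read-out was its phosphorylation. IC50 was the drug concentration (µM) giving inhibition.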

In test [2] the target is Platelet-derived growth factor receptor beta (Mus musculus, UniProt P05622). Nature of the test: Inhibition of phosphorylation of a random glutamate/tyrosine copolymer in lysates of transfected Sf9 insect cells overexpressing mouse platelet-derived growth factor receptor beta. The gist of the method: as §1
Chain of Platelet-derived growth factor receptor beta (P05622 whole entry): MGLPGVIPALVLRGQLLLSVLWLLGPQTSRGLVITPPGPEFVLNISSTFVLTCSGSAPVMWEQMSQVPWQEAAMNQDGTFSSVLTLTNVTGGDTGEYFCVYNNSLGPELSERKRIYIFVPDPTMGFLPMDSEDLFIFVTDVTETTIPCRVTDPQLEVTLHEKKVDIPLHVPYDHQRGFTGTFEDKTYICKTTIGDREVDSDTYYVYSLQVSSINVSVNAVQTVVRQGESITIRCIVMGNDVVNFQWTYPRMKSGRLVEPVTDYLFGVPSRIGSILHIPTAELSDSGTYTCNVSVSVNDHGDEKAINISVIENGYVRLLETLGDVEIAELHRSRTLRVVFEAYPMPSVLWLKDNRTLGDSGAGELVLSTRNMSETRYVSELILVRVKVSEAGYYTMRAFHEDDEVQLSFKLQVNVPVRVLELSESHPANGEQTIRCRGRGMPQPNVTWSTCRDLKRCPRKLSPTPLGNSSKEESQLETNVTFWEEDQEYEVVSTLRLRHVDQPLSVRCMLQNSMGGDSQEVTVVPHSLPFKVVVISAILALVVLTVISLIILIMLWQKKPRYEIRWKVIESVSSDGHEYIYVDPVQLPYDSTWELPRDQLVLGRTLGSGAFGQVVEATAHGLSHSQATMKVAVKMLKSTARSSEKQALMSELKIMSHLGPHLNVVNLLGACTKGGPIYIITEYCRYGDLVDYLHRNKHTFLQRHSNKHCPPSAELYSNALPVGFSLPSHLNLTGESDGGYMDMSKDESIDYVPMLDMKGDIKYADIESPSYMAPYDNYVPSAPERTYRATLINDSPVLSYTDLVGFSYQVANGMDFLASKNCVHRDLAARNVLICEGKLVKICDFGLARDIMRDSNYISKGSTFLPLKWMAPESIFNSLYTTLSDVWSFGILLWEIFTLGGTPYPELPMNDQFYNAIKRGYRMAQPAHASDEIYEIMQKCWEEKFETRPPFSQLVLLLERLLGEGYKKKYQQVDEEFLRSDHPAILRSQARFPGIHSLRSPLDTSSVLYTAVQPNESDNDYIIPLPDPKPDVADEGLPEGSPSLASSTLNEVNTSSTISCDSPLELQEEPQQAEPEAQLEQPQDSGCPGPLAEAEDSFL
In test [3] the target is Platelet-derived growth factor receptor (PDGFr) (Rattus norvegicus, UniProt P20786+Q05030). Nature of the test: Inhibition of PDGF-stimulated Platelet-derived growth factor receptor autophosphorylation in rat aorta vascular smooth muscle cells. The test is classed as functional. A digest of the protocol: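 Rat aortic vascular smooth muscle cells, serum-starved, were exposed to compound for 2 h before stimulation with PDGF-BB at 25 ng/mL. Cell lysates or immunoprecipitates were analysed by Western blot with anti-phosphotyrosine antibody.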

Chain of Fibroblast growth factor receptor 1 (P11362 whole entry): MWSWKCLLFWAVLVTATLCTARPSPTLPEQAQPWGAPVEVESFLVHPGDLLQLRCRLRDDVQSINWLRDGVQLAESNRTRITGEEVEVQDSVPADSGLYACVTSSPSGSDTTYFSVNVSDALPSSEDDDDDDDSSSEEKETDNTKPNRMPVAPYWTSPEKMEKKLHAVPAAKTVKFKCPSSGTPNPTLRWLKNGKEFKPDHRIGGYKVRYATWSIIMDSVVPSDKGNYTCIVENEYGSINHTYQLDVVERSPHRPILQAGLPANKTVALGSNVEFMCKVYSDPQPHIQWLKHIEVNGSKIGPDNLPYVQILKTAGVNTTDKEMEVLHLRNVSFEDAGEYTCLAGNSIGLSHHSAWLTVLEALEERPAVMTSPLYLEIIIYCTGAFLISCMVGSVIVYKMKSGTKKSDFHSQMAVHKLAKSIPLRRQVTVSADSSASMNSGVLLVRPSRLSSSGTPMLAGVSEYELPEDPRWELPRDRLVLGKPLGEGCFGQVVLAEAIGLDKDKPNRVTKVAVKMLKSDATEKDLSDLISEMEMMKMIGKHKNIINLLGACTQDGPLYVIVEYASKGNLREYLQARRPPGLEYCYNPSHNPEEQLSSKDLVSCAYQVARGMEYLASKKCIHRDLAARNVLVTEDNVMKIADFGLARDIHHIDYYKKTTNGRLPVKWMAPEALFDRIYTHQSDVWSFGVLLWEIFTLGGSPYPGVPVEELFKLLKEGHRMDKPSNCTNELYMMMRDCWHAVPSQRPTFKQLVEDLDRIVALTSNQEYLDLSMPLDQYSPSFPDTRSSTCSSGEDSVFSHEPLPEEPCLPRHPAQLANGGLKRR

In the case of `Oc1ccc2ncn(-c3ccccc3)c2c1`, the IC50 in test [1] was over 50 µM.

Regarding `COc1ccc(-n2cnc3ccccc32)cc1`, the IC50 in test [1] is over 50 µM; in test [2] it was 13 µM.

In test [2], `NC(=O)c1ccc2c(c1)ncn2-c1ccccc1` gave an IC50 of 16 µM.

On to `O=Cc1ccc(-n2cnc3ccccc32)cc1`, for which the IC50 in test [1] was over 50 µM; in test [2], 13 µM.

With `Clc1cccc(-n2cnc3ccccc32)c1`, the 50% inhibitory concentration (IC50) in test [1] was 50 µM; in test [2], 47 µM.

For the molecule `O=[N+]([O-])c1ccccc1-n1cnc2ccccc21`, the IC50 in test [1] and in test [2] was over 50 µM in each case.

With `O=[N+]([O-])c1ccc(-n2cnc3ccccc32)cc1`, the IC50 in test [1] is over 50 µM; in test [2] it was 30 µM.

As for `c1ccc(-n2ccc3ccccc32)cc1`, the IC50 in test [1] and in test [2] was over 50 µM each time.

`O=C(O)c1cccc(-n2cnc3ccccc32)c1`: the IC50 in test [1] and in test [2] was over 50 µM throughout.

As to `CC(=O)c1ccccc1-n1cnc2ccccc21`, the IC50 in test [1] and in test [2] was over 50 µM throughout.

Consider `O=C(c1ccccc1)n1cnc2ccccc21`, for which the IC50 in test [1] and in test [2] was over 50 µM in each case.

Take `Oc1cccc2ncn(-c3ccccc3)c12`: the IC50 in test [1] was 50 µM; in test [2], over 50 µM.

In the case of `Oc1cccc2c1ncn2-c1ccccc1`, the values for the IC50 in test [1], in test [2] and in test [3] were over 50 µM, 11 µM and over 10 µM, respectively.

On to `Oc1ccccc1-n1cnc2ccccc21`, for which the IC50 in test [1] and in test [2] was over 50 µM in each case.

As to `NC(=O)c1cccc2ncn(-c3ccccc3)c12`, the IC50 in test [1] and in test [2] was over 50 µM in each case.

On to `Nc1nc2ccccc2n1-c1ccccc1`, for which the IC50 in test [1] and in test [2] was over 50 µM each time.

As for `O=Cc1ccccc1-n1cnc2ccccc21`, the IC50 in test [1] and in test [2] was over 50 µM each time.

On to `c1ccc(C2=Nc3ccccc3NCC2)cc1`, for which the IC50 in test [1] and in test [2] was over 50 µM in each case.

Take `Cc1cccc2c1ncn2-c1ccccc1`: the IC50 in test [1] and in test [2] was over 50 µM in each case.

For the molecule `c1ccc(-n2nnc3ccccc32)cc1`, the IC50 in test [1] and in test [2] was over 50 µM throughout.

On to `O=[N+]([O-])c1ccc2c(c1)ncn2-c1ccccc1`, for which the values for the IC50 in test [1] and in test [2] were over 50 µM and 16 µM, respectively.

As for `c1ccc2c(c1)ncn2-c1ccncc1`, the IC50 in test [1] was over 50 µM; in test [2], 12 µM.

On to `Cc1ccc2ncn(-c3ccccc3)c2c1`, for which the IC50 is over 50 µM in test [1] and 40 µM in test [2].

`Clc1ccc2ncn(-c3ccccc3)c2c1` came in with a half-maximal inhibitory concentration (IC50) in test [1] of over 50 µM.

For `CCOC(=O)c1cccc(-n2cnc3ccccc32)c1`, the IC50 in test [1] and in test [2] was over 50 µM throughout.

As to `COc1cccc(-n2cnc3ccccc32)c1`, the IC50 came to 50 µM in test [1] and 25 µM in test [2].

As for `COC(=O)c1cccc2ncn(-c3ccccc3)c12`, the IC50 in test [1] and in test [2] was over 50 µM each time.

As to `NC(=O)c1ccc(-n2cnc3ccccc32)cc1`, the IC50 in test [1] was over 50 µM; in test [2], 23 µM.

On to `O=C(O)c1ccc2ncn(-c3ccccc3)c2c1`, for which the IC50 in test [1] and in test [2] was 50 µM in each case.

As to `Nc1ccc2ncn(-c3ccccc3)c2c1`, the values for the IC50 in test [1] and in test [2] were over 50 µM and 23 µM, respectively.

For the molecule `COC(=O)c1ccc2ncn(-c3ccccc3)c2c1`, the IC50 in test [1] was over 50 µM.

Take `Cc1cccc2ncn(-c3ccccc3)c12`: the IC50 in test [1] and in test [2] was over 50 µM each time.

On to `COc1ccc2ncn(-c3ccccc3)c2c1`, for which the IC50 is over 50 µM in test [1] and over 10 µM in test [3].

As to `O=[N+]([O-])c1ccc2ncn(-c3ccccc3)c2c1`, the IC50 came to 39 µM in test [1] and 50 µM in test [2].

With `NC(=O)c1ccc2ncn(-c3ccccc3)c2c1`, the values for the IC50 in test [1] and in test [2] were over 50 µM and 25 µM, respectively.

Regarding `COc1cccc2ncn(-c3ccccc3)c12`, the concentration for half-maximal inhibition (IC50) is 50 µM in test [1] and 37 µM in test [2].

Turning to `NC(=O)c1cccc(-n2cnc3ccccc32)c1`, the IC50 in test [1] and in test [2] was over 50 µM throughout.

As to `c1ccc(-n2cnc3ccccc32)cc1`, the IC50 is over 50 µM in test [1] and 2.3 µM in test [3].

With `CC(=O)c1ccc2c(c1)ncn2-c1ccccc1`, the IC50 in test [2] amounted to 0.86 µM. In other words, the sub-micromolar range.

In test [1], `Nc1cccc(-n2cnc3ccccc32)c1` yielded an IC50 of over 50 µM.

Regarding `CCOC(=O)c1ccccc1-n1cnc2ccccc21`, the IC50 in test [1] and in test [2] was over 50 µM each time.

Regarding `COC(=O)c1cccc2c1ncn2-c1ccccc1`, the IC50 in test [1] and in test [2] was over 50 µM each time.

Consider `O=C(O)c1cccc2ncn(-c3ccccc3)c12`, for which the IC50 in test [1] and in test [2] was over 50 µM throughout.

As to `Cc1nc2ccccc2n1-c1ccccc1`, the IC50 in test [1] and in test [2] was over 50 µM throughout.

As to `Nc1ccccc1-n1cnc2ccccc21`, the IC50 in test [1] and in test [2] was over 50 µM throughout.

On to `Cc1ccccc1-n1cnc2ccccc21`, for which the IC50 in test [1] and in test [2] was over 50 µM throughout.

Turning to `CC(=O)c1cccc(-n2cnc3ccccc32)c1`, the IC50 was over 50 µM in test [1] and 19 µM in test [2].

For `c1ccc(-c2nc3ccccc3[nH]2)cc1`, the IC50 in test [1] and in test [2] was over 50 µM in each case.

On to `c1ccc(Cn2cnc3ccccc32)cc1`, for which the IC50 in test [1] and in test [2] was over 50 µM each time.

For the molecule `c1ccc(-n2cnc3ccccc32)nc1`, the half-inhibitory concentration (IC50) in test [1] and in test [2] was over 50 µM throughout.

For the molecule `NC(=O)c1cccc2c1ncn2-c1ccccc1`, the IC50 in test [1] and in test [2] was over 50 µM throughout.

Take `Cc1cccc(-n2cnc3ccccc32)c1`: the IC50 is over 50 µM in test [1] and 28 µM in test [2].

Turning to `COC(=O)c1ccc(-n2cnc3ccccc32)cc1`, in test [1], the IC50 was found to be 50 µM.

With `Cc1ccc(-n2cnc3ccccc32)cc1`, the IC50 in test [1] and in test [2] was over 50 µM throughout.

`COc1ccccc1-n1cnc2ccccc21`: the IC50 in test [1] and in test [2] was over 50 µM in each case.

For the molecule `N#Cc1cccc(-n2cnc3ccccc32)c1`, the IC50 in test [1] and in test [2] was over 50 µM in each case.

`O=C(O)c1ccccc1-n1cnc2ccccc21`: the IC50 in test [1] and in test [2] was over 50 µM throughout.

Regarding `c1cncc(-n2cnc3ccccc32)c1`, the IC50 in test [1] and in test [2] was over 50 µM each time.

On to `c1ccc(-n2ncc3ccccc32)cc1`, for which the IC50 in test [1] and in test [2] was over 50 µM throughout.

As to `O=C(O)c1cccc2c1ncn2-c1ccccc1`, the IC50 in test [1] and in test [2] was over 50 µM each time.

On to `O=Cc1ccc2c(c1)ncn2-c1ccccc1`, for which the IC50 in test [1] is over 50 µM.

Take `Cc1ccc2c(c1)ncn2-c1ccccc1`: the IC50 in test [1] amounted to 50 µM.

`N#Cc1ccccc1-n1cnc2ccccc21`: the IC50 in test [1] and in test [2] was over 50 µM in each case.

Regarding `Nc1cccc2ncn(-c3ccccc3)c12`, the IC50 in test [1] and in test [2] was over 50 µM throughout.

Turning to `O=[N+]([O-])c1cccc2ncn(-c3ccccc3)c12`, the half-maximal inhibitory concentration (IC50) in test [1] was 40 µM; in test [2], over 50 µM.

In the case of `Clc1cccc2c1ncn2-c1ccccc1`, the IC50 in test [1] and in test [2] was over 50 µM in each case.

For `Nc1ccc(-n2cnc3ccccc32)cc1`, the results for the IC50 in test [1] and in test [3] were over 50 µM and 2 µM, respectively.

`O=[N+]([O-])c1cccc2c1ncn2-c1ccccc1`: the IC50 in test [1] and in test [2] was over 50 µM each time.

With `Clc1ccccc1-n1cnc2ccccc21`, the IC50 in test [1] and in test [2] was over 50 µM each time.

`O=C(O)c1ccc(-n2cnc3ccccc32)cc1`: the IC50 in test [1] and in test [2] was over 50 µM each time.

As to `c1ccc(-n2cnc3cccnc32)cc1`, the IC50 in test [1] is over 50 µM; in test [2] it was 28 µM.

Turning to `O=[N+]([O-])c1cccc(-n2cnc3ccccc32)c1`, the IC50 in test [1] is 35 µM; in test [2] it was 16 µM.

As for `Clc1cccc2ncn(-c3ccccc3)c12`, the IC50 in test [1] and in test [2] was over 50 µM throughout.

`O=Cc1cccc(-n2cnc3ccccc32)c1`: inhibition in test [1] was half-maximal at 50 µM (IC50).

`Oc1nc2ccccc2n1-c1ccccc1`: the IC50 in test [1] and in test [2] was over 50 µM throughout.

In the case of `COC(=O)c1ccc2c(c1)ncn2-c1ccccc1`, the results for the IC50 in test [2] and in test [3] were 0.83 µM and 0.15 µM, respectively.

Take `COc1ccc2c(c1)ncn2-c1ccccc1`: the figures for the IC50 in test [2] and in test [3] were 0.43 µM and 1.9 µM, respectively.

Turning to `Oc1ccc2c(c1)ncn2-c1ccccc1`, the values for the IC50 in test [2] and in test [3] were 0.44 µM and 0.13 µM, respectively.

For the molecule `COc1cccc2c1ncn2-c1ccccc1`, the IC50 was over 50 µM in test [1] and 50 µM in test [2].

In the case of `Nc1cccc2c1ncn2-c1ccccc1`, the IC50 in test [1] and in test [2] was over 50 µM in each case.

As for `NC(=O)c1ccccc1-n1cnc2ccccc21`, the IC50 in test [1] and in test [2] was over 50 µM throughout.

Consider `Clc1ccc(-n2cnc3ccccc32)cc1`, for which the IC50 is over 50 µM in test [1] and 50 µM in test [2].

As for `N#Cc1ccc(-n2cnc3ccccc32)cc1`, the values for the IC50 in test [1] and in test [2] were over 50 µM and 16 µM, respectively.

`CC(=O)c1ccc(-n2cnc3ccccc32)cc1`: the IC50 in test [1] is over 50 µM; in test [2], 24 µM.
